High-throughput results (PubChem)
This is a sample that favours compounds with a hit; in the whole collection about 3.8% have one here.
MrgX1 PAM: positive allosteric modulators of MrgX1, primary screen, HEK293 cells, Fluo-4 calcium flux; Mas-related G-protein coupled receptor member X1 (Homo sapiens), Q96LB2; FDSS; hits give high values; B-score at 10 µM; 310,000 tested, 0.63% active; AID 588675, 2011;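 active = plate-corrected calcium response at least 3 library SD above typical, normal starting fluorescence, not activating the receptor alone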;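 note: compound read alongside a low EC10 to EC30 dose of BAM8-22 agonist; peak minus trough fluorescence over baseline measured at the second addition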
Target sequence (Q96LB2 whole entry, looked up): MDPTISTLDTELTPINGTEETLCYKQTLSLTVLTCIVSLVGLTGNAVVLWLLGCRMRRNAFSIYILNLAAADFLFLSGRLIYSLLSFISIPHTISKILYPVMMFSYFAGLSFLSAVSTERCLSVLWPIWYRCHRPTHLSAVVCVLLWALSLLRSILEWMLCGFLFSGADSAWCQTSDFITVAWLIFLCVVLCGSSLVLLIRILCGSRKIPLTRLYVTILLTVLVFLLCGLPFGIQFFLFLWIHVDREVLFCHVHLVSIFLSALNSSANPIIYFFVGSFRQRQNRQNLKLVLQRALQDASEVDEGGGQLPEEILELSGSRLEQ
Lipid droplet: inhibitors of hepatocyte lipid droplet formation, primary screen, imaging, high-throughput imaging, BODIPY stain; AML12 mouse hepatocytes, oleate lipid droplets; inhibition, % at 6.5 µM; AID 1656, 2009; 240,000 tested, 0.4% active;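 active = lipid droplet intensity inhibited by at least 50%, with more than 500 cells counted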
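Assay system: AML12 mouse liver cells | Compound dosing: One dose, 6.5 µM compound | Read-out basis: Droplet intensity reduction, % inhibition | Measured by: Fluorescence imaging, 20x objective, two fields per well | Schedule: Overnight treatment with compound plus oleate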
RGS4 block: RGS4 inhibitors, primary screen, cell-based, HEK293 M3R inducible RGS4, calcium flux. Regulator of G-protein signaling 4 (Homo sapiens), P49798. Fluo-4 calcium flux; hits give high values; triggered by carbachol at its EC20. B-score at 10 µM. 310,000 tested, 0.45% active. AID 463165, 2010;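 active = B-score, a plate-corrected calcium signal, over three deviations above library mean, with baseline fluorescence within five deviations of library mean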;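 note: RGS4 expression induced by doxycycline in cells with stable M3 receptor; B-score is computed from the integrated fluorescence ratio over baseline after carbachol; higher B-score means a larger calcium signal and so more RGS4 inhibition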
Target sequence (P49798 whole entry, looked up): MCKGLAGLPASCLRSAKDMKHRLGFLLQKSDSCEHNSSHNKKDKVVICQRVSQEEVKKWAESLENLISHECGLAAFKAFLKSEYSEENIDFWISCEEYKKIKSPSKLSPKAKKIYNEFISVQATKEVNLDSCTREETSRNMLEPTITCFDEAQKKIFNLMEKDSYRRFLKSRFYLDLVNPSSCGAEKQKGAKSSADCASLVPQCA
MrgX1 ag: agonists of human MrgX1 receptor, primary screen, HEK293 cells, Fluo-4 calcium flux; Fluo-4 calcium fluorescence, agonist mode; hits give high values; B-score at 10 µM; 310,000 tested, 0.44% active;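 active = calcium response B-score plate-corrected fluorescence ratio at least 3 library SD, with starting fluorescence B-score inside 5 SD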
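System: HEK293 cells stably expressing human MrgX1 receptor; Dosing: test compound in the initial addition of three; Schedule: overnight plating, then 30 min 37 °C plus 30 min room-temperature dye loading; Detection: kinetic calcium dye fluorescence, Fluo-4 NW; Controls: per-plate positive and negative controls for Z′ factor.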
MrgX1 antag: antagonists of human MrgX1 receptor, primary screen, HEK293 cells, Fluo-4 calcium flux | 310,000 tested, 1.3% active | BAM8-22 antagonism; hits give low values | Mas-related G-protein coupled receptor member X1 (Homo sapiens), Q96LB2 | AID 588676, 2011 | B-score at 10 µM;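 active = calcium-response B-score plate-corrected more than 3 library SD below zero, starting fluorescence within 5 deviations, no agonist response on first addition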;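 note: peak minus trough fluorescence over baseline after final BAM8-22 challenge near maximal dose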
RGS4 pot: RGS4 potentiators or activators, primary screen, cell-based, HEK293 M3R inducible RGS4, calcium flux; carbachol calcium flux Fluo4; hits give low values; B-score at 10 µM; AID 463111, 2010; 310,000 tested, 0.92% active;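 active = B-score of the integrated calcium signal more than 4 SD below the library mean, with starting fluorescence not abnormally high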;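 note: negative B-score means reduced calcium response which marks RGS4 activation or potentiation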
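test system = M3R-expressing HEK293 line, RGS4 induced by doxycycline | probe or stimulus = carbachol at ECmax as muscarinic agonist stimulus | timing = dye loading 30 min 37 °C, buffer rest 30 min RT | signal = calcium dye Fluo4 fluorescence | evaluation = B score from integrated fluorescence ratio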
Numbers stand for hits; – = inactive; ? = inconclusive; · = no result given.

SMILES	MrgX1 PAM	Lipid droplet	RGS4 block	MrgX1 ag	MrgX1 antag	RGS4 pot
Cc1ccc(C(=O)Sc2cccccc2=O)cc1	–	?	–	49	–	–
O=C(Cn1ccnc1[N+](=O)[O-])NCc1ccccc1	–	·	–	–	–	-7.7
C=CCNC(=S)Nc1ccc(Cl)c(S(=O)(=O)N2CCOCC2)c1	–	–	–	–	–	–
COc1cccc(CNC(=O)C2CCC(CNc3c(N4CCC(C)CC4)c(=O)c3=O)CC2)c1 (configuration not stated)	–	–	–	–	–	–
CNC(=O)C(=O)NCC1CCCN1S(=O)(=O)c1cccs1 (configuration not stated)	–	·	–	–	–	–
COc1cc(/C=C2\C(=N)N3N=CSC3=NC2=O)ccc1OS(=O)(=O)c1ccccc1[N+](=O)[O-]	–	–	–	39	–	–
CN(C)c1ccc(/C=C/c2nc3ccccc3c(=O)n2CCO)cc1	–	–	–	32	–	–
CC1(C)CC(=O)C2=C(C1)OC(N)=C(C#N)C2C#Cc1ccccc1 (configuration not stated)	–	·	–	53	–	–
CCN1C(=S)SC(=O)C1=C1C=C(C)N(CCO)C(C)=C1	–	·	–	38	–	–
CCN(c1ccc(C)cc1)S(=O)(=O)c1nnc(NC(=O)c2ccco2)s1	–	–	–	–	–	–
COC(=O)c1ccc(C(=O)OC)c(NC(=S)N2CCN(c3ccccn3)CC2)c1	–	–	–	–	–	–
N#C/C(=C\c1ccccc1[N+](=O)[O-])C(=O)NC1CCCCC1	–	–	–	35	–	–
C#CCOc1ccc(/C=C2/C(=O)ON=C2C)cc1Br	–	–	–	–	–	–
CCn1c2ccc(C)cc2c2nnc(SCCN3CCCCC3)nc21	–	–	–	–	–	–
O=C(c1ccco1)N1CCN(c2ccc([N+](=O)[O-])c(N3CCOCC3)c2)CC1	–	–	–	–	–	–
COc1ccc(/C=c2\s/c(=C/C(=O)c3ccc(C)cc3)[nH]c2=O)cc1OC	–	–	–	29	–	–
CCN(Cc1ccccc1)C(=O)c1cccc(S(=O)(=O)N2CCN(Cc3ccccc3)CC2)c1	–	·	–	–	–	–
CCCCN=c1scc(-c2ccc3c(c2)NC(=O)CO3)n1N=C1CCCC1	–	–	–	32	–	–
COc1ccc(NC(=O)CSc2nccn2Cc2ccco2)cc1OC	–	–	–	–	–	–
CCOC(=O)c1c(CN2CCN(C)CC2)n(C)c2cc(Br)c(OC)cc12	–	–	–	–	–	–
O=S(=O)(c1ccc(F)cc1)n1ccc(-c2cccc(OCc3ccc(Cl)cc3Cl)c2)n1	–	·	–	–	-8.1	–
COc1ccc(NS(=O)(=O)c2ccc(O)c(NC(=O)c3ccc(S(=O)(=O)N4CCCC4)cc3)c2)cc1	–	–	–	–	–	–
COc1ccc(N=c2oc3ccccc3cc2C(=O)Nc2ccccn2)cc1OC	–	–	–	–	–	–
c1ccc(-c2cn3nc4c(nc3n2)CCCC4)cc1	–	–	–	–	–	-7
O=C(NC1=NCCS1)c1ccc(Cl)c(S(=O)(=O)N2CCc3ccccc32)c1	–	–	–	–	–	–
SMILES	MrgX1 PAM	Lipid droplet	RGS4 block	MrgX1 ag	MrgX1 antag	RGS4 pot
Nc1ccc(/C=C/C(=O)c2ccco2)cc1	–	–	–	49.7	–	–
Cc1ccc(C(=O)C(c2ccccc2)N2Cc3ccccc3C2=N)cc1 (configuration not stated)	–	–	–	–	–	-8.1
COc1cccc([C@@H]2CC=C(C(=O)O)[C@H](c3ccc(Cl)cc3)N2S(=O)(=O)c2ccc(C)cc2)c1	–	·	·	–	–	·
O=C(NC(Cc1ccccc1)C(=O)O)/C(=C\c1ccccc1)NC(=O)c1ccc(Br)o1 (configuration not stated)	–	–	–	–	–	–
CCCc1ccc(C(=O)NNc2ccccc2F)cc1	–	·	–	–	–	–
Cc1ccc(C(=O)CC(=O)c2ccccc2)cc1	–	–	–	–	–	–
Cc1nn(-c2ccccc2)c(Cl)c1CN(C(=O)CCl)c1cccc2ccccc12	11	–	–	–	–	–
Clc1ccc(N=c2ssnc2Cl)cc1	–	–	–	–	–	–
Cc1c(C)n(Cc2ccccc2)c2ncnc(NCCN(C)C)c12	–	·	–	–	–	–
CCN(CC)CCN(C)C(=O)CCc1nnc(-c2ccc(C)s2)o1	–	–	–	–	-6.6	–
Cc1cc(OCCN2CCC(Cc3ccccc3)CC2)ccc1[N+](=O)[O-]	–	–	–	–	–	-8
CC(C)c1ccc(NC(=O)[C@@H](C)NC(=O)[C@@H]2Cc3ccccc3CN2)cc1	–	–	–	–	–	-7.4
COc1ccc(CN2CCN(CC=C(C)C)C(CCO)C2)cc1Cn1cccn1 (configuration not stated)	–	–	–	28	–	–
CCOc1cc(/C=C2/C(=N)N3N=C(CC)SC3=NC2=O)ccc1OC(=O)c1ccco1	–	–	–	34	–	–
COc1cc(/C=C2/C(=N)N3N=C(CC(=O)N4CCOCC4)SC3=NC2=O)ccc1OCc1ccccc1F	17	–	–	–	–	–
CCOC(=O)c1nnn(-c2nonc2-n2cccc2)c1CCl	–	·	–	–	–	–
Cc1cc2ccccc2nc1SCC(=O)N1c2ccccc2CC1C (configuration not stated)	–	–	–	–	–	–
Cc1ccc(S(=O)(=O)N2[C@@H](c3cccc(Cl)c3)C(C(=O)O)=CC[C@H]2c2ccc3c(c2)OCO3)cc1	7	·	·	–	–	·
CN1CCC(N(C)CC(=O)Nc2cccc(Oc3ccccc3)c2)CC1	–	–	–	–	–	–
Cc1ccccc1-c1nc2sc3c(c2c(=O)n1N)CCCC3	18	–	–	–	–	–
CCOC(=O)C1(CC)NC(c2ccc(OC)cc2OC)C2C(=O)N(C)C(=O)C21 (configuration not stated)	–	–	–	–	–	–
COc1cc(/C=N\N=C2/SC(CC(=O)O)C(=O)N2c2ccc(O)cc2)ccc1O (configuration not stated)	–	·	–	–	-8.2	–
Cc1ccc(C(=O)Oc2ccc(/C=C3\C(=N)N4N=C(N5CCOCC5)SC4=NC3=O)cc2)cc1	–	–	–	–	–	–
